Test results from ChEMBL document CHEMBL1151851, “Antioxidant Lignans from the Fruits of Broussonetia papyrifera” (J Nat Prod, 2009).
Active and inactive are the calls of the source. The calls are words filed in the database; no cut-off is given here.

What was measured:
[1] = test system: Radical scavenging activity; assay: Antioxidant activity assessed as DPPH radical scavenging activity after 30 mins by spectrophotometry; type: functional
PC-12 = assay: Antioxidant activity against H2O2-induced impairment in rat PC12 cells at 0.16 to 100 uM after 3 hrs by MTT assay; type: functional, cell-based
How it was run: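 PC12 cells in RPMI 1640 with 5% fetal calf serum, 10% horse serum, penicillin/streptomycin and 20 mM L-glutamine. Seeded at 1 × 10^6/mL, 24 h at 37 °C, 5% CO2. Then exposed to H2O2 (200 µM final) together with compound (0.16–100 µM final) for 3 h. PBS rinse, MTT 0.4 mg/mL for 4 h at 37 °C, DMSO solubilization, OD 570 nm. Viability %, n = 6, mean ± SD.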

IC50 [1] [µM]	SMILES	Activity (PC-12)
156	COc1cc(/C=C/CO)ccc1O[C@H](CO)[C@@H](O)c1ccc(O)cc1 (relative stereo) [CHUSHIZISINS B]	
281	COC(c1ccc(O)cc1)[C@H]1CO[C@@H](c2ccc(O)cc2)[C@@H]1CO (relative stereo) [CHUSHIZISIN G]	
	COc1cc([C@H]2OC[C@H]3[C@@H]2CO[C@@H]3c2ccc(O)cc2)cc2c1O[C@H](c1ccc(O)cc1)[C@H]2CO (relative stereo)	Active
	COc1cc(C(=O)[C@@H]2CO[C@H](c3ccc(O)cc3)[C@H]2CO)ccc1O[C@H](CO)[C@@H](O)c1ccc(O)cc1 (relative stereo)	Active
	COc1cc(C(=O)CCO)cc2c1O[C@H](c1ccc(O)cc1)[C@H]2CO (relative stereo)	Active
237	COc1cc(/C=C/CO)ccc1O[C@H](CO)[C@H](O)c1ccc(O)cc1 (relative stereo) [CHUSHIZISINS A]	Active
274	COc1cc(CCCO)ccc1O[C@H](CO)[C@@H](O)c1ccc(O)cc1 (relative stereo) [CHUSHIZISINS D]	
60.9	COc1cc([C@H](O)[C@@H](CO)Oc2ccc(/C=C/CO)cc2OC)ccc1O (relative stereo)	Active
	COc1cc(CCCO)cc2c1O[C@H](c1ccc(O)cc1)[C@H]2CO	Active
